Reference: ChEMBL document CHEMBL4811225 (J Med Chem, 2021)
pIC50: −log10 of the molar value. Where a SMILES comes first, the peptide text is derived from it. Bridges are numbered along the chain shown (N, C = ends).

Key:
Rattus norvegicus [1] = species: Rattus norvegicus; assay: Selectivity ratio of IC50 for rat alpha2beta4 nAChR to IC50 for rat alpha6/alpha3beta4 nAChR
Summary of the method: (§1)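 Ratio of each subtype's IC50, from TEVC inhibition of ACh-evoked currents in X. laevis oocytes, to the IC50 at the same species' α6/α3β4 nAChR; IC50 values with 95% CI, n = number of oocytes.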

[2] = biological target: Neuronal acetylcholine receptor; alpha2/beta2 (Homo sapiens, UniProt P17787+Q15822); assay: Inhibition of human alpha2beta2 nAChR expressed in Xenopus laevis oocytes assessed as inhibition of acetylcholine-induced current response by two-electrode voltage-clamp method; assay type: cell-based, Oocyte
Sequence of Neuronal acetylcholine receptor; alpha2/beta2 (P17787 whole entry, the tested form may be a part): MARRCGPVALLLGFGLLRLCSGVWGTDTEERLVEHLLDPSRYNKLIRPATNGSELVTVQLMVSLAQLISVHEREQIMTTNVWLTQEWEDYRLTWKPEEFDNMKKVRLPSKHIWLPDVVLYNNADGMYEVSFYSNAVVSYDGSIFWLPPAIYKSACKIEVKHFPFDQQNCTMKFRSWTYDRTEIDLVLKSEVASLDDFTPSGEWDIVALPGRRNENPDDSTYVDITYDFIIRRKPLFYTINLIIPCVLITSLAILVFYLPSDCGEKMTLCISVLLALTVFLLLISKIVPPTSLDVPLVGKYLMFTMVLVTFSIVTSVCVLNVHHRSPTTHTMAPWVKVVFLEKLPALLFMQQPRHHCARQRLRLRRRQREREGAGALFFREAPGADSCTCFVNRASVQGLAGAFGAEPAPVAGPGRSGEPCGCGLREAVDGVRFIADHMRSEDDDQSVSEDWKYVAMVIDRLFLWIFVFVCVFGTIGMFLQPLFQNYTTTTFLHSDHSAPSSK
Sequence of Neuronal acetylcholine receptor; alpha2/beta2 (Q15822 whole entry, the tested form may be a part): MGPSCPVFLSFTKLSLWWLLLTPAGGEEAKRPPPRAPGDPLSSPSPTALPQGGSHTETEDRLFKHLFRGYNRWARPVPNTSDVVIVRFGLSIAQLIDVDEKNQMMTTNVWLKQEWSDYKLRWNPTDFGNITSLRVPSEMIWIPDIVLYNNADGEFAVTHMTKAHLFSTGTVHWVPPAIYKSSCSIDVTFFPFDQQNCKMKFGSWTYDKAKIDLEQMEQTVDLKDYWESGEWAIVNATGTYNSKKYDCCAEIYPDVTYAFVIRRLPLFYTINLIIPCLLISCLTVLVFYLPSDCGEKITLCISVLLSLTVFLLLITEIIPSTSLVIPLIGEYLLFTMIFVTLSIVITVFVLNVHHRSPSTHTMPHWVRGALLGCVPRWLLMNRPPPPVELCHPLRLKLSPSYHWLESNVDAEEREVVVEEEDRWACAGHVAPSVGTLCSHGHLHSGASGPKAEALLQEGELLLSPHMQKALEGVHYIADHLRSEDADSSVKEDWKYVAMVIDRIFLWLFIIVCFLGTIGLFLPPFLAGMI
Summary of the method: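 Two-electrode voltage clamp of stage IV–V oocytes 1–5 days after equal-ratio cRNA injection; ACh 100 μM (β2-containing subtypes, α9α10), 1 s every 60 s in frog saline. Peptide perfused up to 1 μM, responses normalized to mean of three control responses; above 1 μM, 5 min static bath. IC50 with 95% CI; n = oocytes.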

[3] = biological target: Nicotinic acetylcholine receptor alpha6/alpha3/beta4 (Rattus norvegicus) (UniProt P04757+P12392+P43143); conditions: Oocyte
Homo sapiens = species: Homo sapiens; assay: Selectivity ratio of IC50 for human alpha6/alpha3beta2beta3 nAChR to IC50 for human alpha6/alpha3beta4 nAChR; summary of the method: as §1
[4] = biological target: Neuronal acetylcholine receptor; alpha3/beta2 (Rattus norvegicus, UniProt P04757+P12390); assay type: cell-based, Oocyte
Sequence of Neuronal acetylcholine receptor; alpha3/beta2 (P04757 whole entry): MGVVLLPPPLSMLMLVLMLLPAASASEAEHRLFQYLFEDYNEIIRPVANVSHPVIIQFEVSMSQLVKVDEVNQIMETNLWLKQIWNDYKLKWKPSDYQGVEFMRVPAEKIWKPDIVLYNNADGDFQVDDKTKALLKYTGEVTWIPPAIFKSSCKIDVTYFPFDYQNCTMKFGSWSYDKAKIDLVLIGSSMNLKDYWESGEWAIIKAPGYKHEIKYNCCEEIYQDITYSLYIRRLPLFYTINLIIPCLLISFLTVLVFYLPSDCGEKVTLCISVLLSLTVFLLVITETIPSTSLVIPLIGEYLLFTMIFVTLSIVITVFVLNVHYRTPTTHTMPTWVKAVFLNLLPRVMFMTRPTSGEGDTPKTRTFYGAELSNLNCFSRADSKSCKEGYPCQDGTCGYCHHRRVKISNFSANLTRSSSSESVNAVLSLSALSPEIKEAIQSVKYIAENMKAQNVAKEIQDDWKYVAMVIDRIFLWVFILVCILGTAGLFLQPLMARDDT
Sequence of Neuronal acetylcholine receptor; alpha3/beta2 (P12390 whole entry): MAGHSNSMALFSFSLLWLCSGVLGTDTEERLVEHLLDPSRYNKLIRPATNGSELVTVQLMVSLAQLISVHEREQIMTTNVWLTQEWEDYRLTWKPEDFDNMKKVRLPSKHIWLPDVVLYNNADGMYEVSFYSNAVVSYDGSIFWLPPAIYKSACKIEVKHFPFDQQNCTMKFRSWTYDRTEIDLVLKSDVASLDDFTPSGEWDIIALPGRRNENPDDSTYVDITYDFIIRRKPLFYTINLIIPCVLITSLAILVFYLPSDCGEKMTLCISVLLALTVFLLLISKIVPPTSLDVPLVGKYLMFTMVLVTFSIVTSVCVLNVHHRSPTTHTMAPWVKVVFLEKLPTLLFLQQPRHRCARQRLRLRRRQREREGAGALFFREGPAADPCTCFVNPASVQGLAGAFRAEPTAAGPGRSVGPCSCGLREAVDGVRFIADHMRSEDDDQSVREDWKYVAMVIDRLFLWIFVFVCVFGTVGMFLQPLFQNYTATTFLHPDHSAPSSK

Rattus norvegicus [5] = species: Rattus norvegicus; assay: Selectivity ratio of IC50 for rat alpha4beta2 nAChR to IC50 for rat alpha6/alpha3beta4 nAChR; summary of the method: as §1
[6] = biological target: Neuronal acetylcholine receptor; alpha4/beta4 (Rattus norvegicus) (UniProt P09483+P12392); assay: Inhibition of rat alpha4beta4 nAChR expressed in Xenopus laevis oocytes assessed as inhibition of acetylcholine-induced current response at 10 uM by two-electrode voltage-clamp method relative to control; assay type: cell-based; conditions: Oocyte
Summary of the method: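 Stage IV–V X. laevis oocytes expressing equal-ratio cRNAs of α2β4, α3β4, α4β4 or α7 subunits; TEVC 1–5 days after injection. ACh 300 μM, 1 s at 60 s intervals. 10 μM peptide as 5 min static bath, normalized to ACh response after 5 min bath of control saline; mean ± SD, n = 4.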

[7] = biological target: Nicotinic acetylcholine receptor alpha6/alpha3/beta2/beta3 (Rattus norvegicus, UniProt P04757+P12390+P12391+P43143); assay type: cell-based, Oocyte
Sequence of Nicotinic acetylcholine receptor alpha6/alpha3/beta2/beta3 (P04757 whole entry): as the sequence (P04757 whole entry) above
Sequence of Nicotinic acetylcholine receptor alpha6/alpha3/beta2/beta3 (P12390 whole entry): as the sequence (P12390 whole entry) above
Sequence of Nicotinic acetylcholine receptor alpha6/alpha3/beta2/beta3 (P12391 whole entry): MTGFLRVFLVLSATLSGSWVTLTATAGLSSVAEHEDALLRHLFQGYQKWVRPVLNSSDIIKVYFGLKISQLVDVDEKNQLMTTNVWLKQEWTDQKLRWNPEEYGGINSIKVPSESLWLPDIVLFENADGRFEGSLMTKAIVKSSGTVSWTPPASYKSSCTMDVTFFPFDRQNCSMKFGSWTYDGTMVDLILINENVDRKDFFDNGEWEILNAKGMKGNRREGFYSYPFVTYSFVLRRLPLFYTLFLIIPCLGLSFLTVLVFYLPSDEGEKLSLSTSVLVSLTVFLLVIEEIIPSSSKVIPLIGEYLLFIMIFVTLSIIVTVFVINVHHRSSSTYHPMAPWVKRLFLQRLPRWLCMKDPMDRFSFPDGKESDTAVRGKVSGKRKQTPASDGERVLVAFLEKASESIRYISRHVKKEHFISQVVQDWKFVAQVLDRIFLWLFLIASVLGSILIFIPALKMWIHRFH
Sequence of Nicotinic acetylcholine receptor alpha6/alpha3/beta2/beta3 (P43143 whole entry): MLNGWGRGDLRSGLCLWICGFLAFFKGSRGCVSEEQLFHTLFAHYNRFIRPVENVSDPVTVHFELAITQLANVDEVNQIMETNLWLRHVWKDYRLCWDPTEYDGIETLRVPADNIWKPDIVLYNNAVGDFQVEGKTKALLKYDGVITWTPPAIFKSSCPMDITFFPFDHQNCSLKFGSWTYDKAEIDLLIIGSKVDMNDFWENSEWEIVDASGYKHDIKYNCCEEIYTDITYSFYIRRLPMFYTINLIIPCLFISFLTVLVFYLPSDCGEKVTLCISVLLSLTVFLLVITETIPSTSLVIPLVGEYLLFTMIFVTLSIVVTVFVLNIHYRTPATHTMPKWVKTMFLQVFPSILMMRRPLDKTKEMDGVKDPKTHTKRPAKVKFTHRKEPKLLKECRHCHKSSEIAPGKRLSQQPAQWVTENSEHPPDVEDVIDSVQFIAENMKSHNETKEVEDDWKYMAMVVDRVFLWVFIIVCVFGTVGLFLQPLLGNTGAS

[8] = biological target: Neuronal acetylcholine receptor; alpha2/beta4 (Rattus norvegicus, UniProt P12389+P12392); assay: Inhibition of rat alpha2beta4 nAChR expressed in Xenopus laevis oocytes assessed as inhibition of acetylcholine-induced current response by two-electrode voltage-clamp method; assay type: cell-based, Oocyte
Sequence of Neuronal acetylcholine receptor; alpha2/beta4 (P12389 whole entry, the tested form may be a part): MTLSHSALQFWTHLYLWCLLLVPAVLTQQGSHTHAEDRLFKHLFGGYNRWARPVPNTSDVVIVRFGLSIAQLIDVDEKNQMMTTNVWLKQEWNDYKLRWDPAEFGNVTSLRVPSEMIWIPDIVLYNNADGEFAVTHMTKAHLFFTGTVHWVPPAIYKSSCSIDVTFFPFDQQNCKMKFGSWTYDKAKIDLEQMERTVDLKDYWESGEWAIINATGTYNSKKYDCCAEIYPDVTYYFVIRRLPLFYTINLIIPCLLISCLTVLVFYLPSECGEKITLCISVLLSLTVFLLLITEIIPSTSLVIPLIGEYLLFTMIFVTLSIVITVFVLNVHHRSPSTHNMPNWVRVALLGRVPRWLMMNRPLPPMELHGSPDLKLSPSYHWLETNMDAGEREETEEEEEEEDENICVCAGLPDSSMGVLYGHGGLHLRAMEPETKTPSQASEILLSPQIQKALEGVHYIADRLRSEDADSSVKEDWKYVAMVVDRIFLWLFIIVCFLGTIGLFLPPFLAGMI
Sequence of Neuronal acetylcholine receptor; alpha2/beta4 (P12392 whole entry, the tested form may be a part): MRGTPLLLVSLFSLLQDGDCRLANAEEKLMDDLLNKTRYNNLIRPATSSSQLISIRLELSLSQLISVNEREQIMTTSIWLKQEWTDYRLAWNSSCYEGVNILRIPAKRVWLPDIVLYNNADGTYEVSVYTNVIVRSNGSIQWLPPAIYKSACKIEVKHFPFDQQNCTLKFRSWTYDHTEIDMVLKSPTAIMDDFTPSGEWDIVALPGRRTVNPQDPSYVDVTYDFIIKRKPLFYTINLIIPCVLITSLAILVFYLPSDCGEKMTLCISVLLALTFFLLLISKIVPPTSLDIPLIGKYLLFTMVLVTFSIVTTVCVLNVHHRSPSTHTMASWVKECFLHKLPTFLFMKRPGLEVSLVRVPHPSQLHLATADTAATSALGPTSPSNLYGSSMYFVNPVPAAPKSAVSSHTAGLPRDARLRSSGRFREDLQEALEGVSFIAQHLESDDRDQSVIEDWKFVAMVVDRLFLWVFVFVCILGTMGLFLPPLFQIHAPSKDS
Summary of the method: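 TEVC on stage IV–V oocytes 1–5 days after equal-ratio cRNA injection (α2β4, α3β4, α4β4, α7). ACh 300 μM, 1 s pulses at 60 s intervals under frog saline perfusion. Peptide perfused to 1 μM, normalized to average of three control responses; higher concentrations by 5 min static bath. IC50 with 95% CI, n oocytes.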

Rattus norvegicus [9] = species: Rattus norvegicus; assay: Selectivity ratio of IC50 for rat alpha2beta2 nAChR to IC50 for rat alpha6/alpha3beta4 nAChR; summary of the method: as §1
Rattus norvegicus [10] = species: Rattus norvegicus; assay: Selectivity ratio of IC50 for rat alpha7 nAChR to IC50 for rat alpha6/alpha3beta4 nAChR; summary of the method: as §1
[11] = biological target: Neuronal acetylcholine receptor; alpha3/beta2 (Rattus norvegicus) (UniProt P04757+P12390); assay: Inhibition of rat alpha3beta2 nAChR expressed in Xenopus laevis oocytes assessed as inhibition of acetylcholine-induced current response at 10 uM by two-electrode voltage-clamp method relative to control; assay type: cell-based; conditions: Oocyte
Summary of the method: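 Oocytes (stage IV–V) injected with equal-ratio cRNAs of cloned subunits; TEVC 1–5 days post-injection. ACh 100 μM for β2-containing and α9α10 subtypes, 1 s pulses every 60 s. Peptide 10 μM in 5 min static bath; response normalized to ACh response after 5 min control-saline bath; mean ± SD, n = 4.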

CC[C@H](C)[C@@H]1NC(=O)[C@H](CCC(=O)O)NC(=O)[C@@H]2CCCN2C(=O)[C@H](Cc2cnc[nH]2)NC(=O)[C@H](CC(N)=O)NC(=O)[C@H](C(C)C)NC(=O)[C@H](CC(N)=O)NC(=O)[C@@H]2CSSC[C@H](NC(=O)CN)C(=O)N[C@@H](CSSC[C@@H](C(N)=O)NC1=O)C(=O)N[C@@H](CO)C(=O)N[C@@H](Cc1cnc[nH]1)C(=O)N1CCC[C@H]1C(=O)N[C@@H](C(C)C)C(=O)N2 (H-GCCSHPVCNVNHPEIC-NH2; disulfide 2-8, 3-16)
Ratio IC50 (Rattus norvegicus [1]): > 20000
pIC50 [2]: < 5.00
deltalogIC50 [3]: -2.4
Ratio IC50 (Homo sapiens): 675
pIC50 [4]: < 5.00
Ratio IC50 (Rattus norvegicus [5]): > 20000
inhibition [6]: 81%
pIC50 [7]: 6.95
pIC50 [8]: < 5.00
Ratio IC50 (Rattus norvegicus [9]): > 20000
Ratio IC50 (Rattus norvegicus [10]): > 20000
inhibition [11]: 94%
